T cruzi repl = T. cruzi replication inhibition. AID 1885. inhibition, % (concentration not given with the values). T. cruzi beta-gal in NIH3T3, luminescence, 90 h. actives 1.4% (n = 300,000);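 active = mean inhibition across valid replicates above about 55%, limit read from the data; inconclusive = mean below that limit but half or more replicates reach it; inactive = mean below it, under half of replicates reach it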;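 also: signal also drops with host cell toxicity which is not excluded here; 0% = plate median of DMSO wells and 100% = zero luminescence signal; higher percent means less beta-gal luminescence so fewer parasites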
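Test system: β-gal T. cruzi (Tulahuen C4) inside NIH/3T3 cells / Quantity: 5,000 cells/well / Measured by: luminescence from GalScreen with 0.05% NP40, read after 60 min / Medium: DMEM plus 2% FBS / Measure: parasite load inhibition, % / Reagent: Tulahuen C4 trypomastigotes, 5000/well / Schedule: co-culture of at least 90 h after 3 h attachment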
NRP1-CendR mod = NRP-1/CendR interaction modulation. O14786. actives 0.85% (n = 360,000). FAM-RPARPAR peptide binding to NRP-1, fluorescence polarization. inhibition, % at 25 µM;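 active = inhibition or corrected inhibition above about 18%, plus a signal ratio from 0.5 to 1.5, limit read from the data, passing the limit was not always enough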
Target sequence (O14786 whole entry, looked up): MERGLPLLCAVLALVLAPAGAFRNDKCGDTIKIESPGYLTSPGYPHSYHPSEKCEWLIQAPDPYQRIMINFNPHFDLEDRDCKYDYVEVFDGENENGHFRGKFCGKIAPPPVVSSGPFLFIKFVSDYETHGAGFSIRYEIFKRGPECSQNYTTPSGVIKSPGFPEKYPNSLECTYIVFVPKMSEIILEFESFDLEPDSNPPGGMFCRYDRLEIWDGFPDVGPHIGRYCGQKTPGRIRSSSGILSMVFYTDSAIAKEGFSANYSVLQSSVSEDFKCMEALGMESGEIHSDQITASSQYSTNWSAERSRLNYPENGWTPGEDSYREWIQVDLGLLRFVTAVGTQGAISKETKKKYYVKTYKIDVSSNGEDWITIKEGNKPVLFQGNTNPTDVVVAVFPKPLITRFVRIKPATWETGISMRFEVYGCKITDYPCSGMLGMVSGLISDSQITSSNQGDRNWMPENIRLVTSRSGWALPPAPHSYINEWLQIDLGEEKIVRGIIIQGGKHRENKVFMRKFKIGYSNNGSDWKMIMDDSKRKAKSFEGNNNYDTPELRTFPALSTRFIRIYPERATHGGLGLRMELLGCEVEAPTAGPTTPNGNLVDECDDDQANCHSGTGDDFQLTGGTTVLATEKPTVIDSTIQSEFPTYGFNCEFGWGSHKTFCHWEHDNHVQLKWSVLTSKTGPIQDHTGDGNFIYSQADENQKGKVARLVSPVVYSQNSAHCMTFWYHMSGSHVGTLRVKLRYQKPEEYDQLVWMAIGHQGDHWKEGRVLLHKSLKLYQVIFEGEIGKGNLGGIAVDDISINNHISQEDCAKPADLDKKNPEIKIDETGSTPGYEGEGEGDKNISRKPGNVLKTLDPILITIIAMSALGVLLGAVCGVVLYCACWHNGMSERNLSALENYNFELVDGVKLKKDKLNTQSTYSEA
HIF act = HIF pathway transcriptional activation; U2OS HRE-luciferase reporter, luminescence; normalized: DMSO 0%, desferrioxamine 100%; AID 1910; actives 0.32% (n = 300,000); activation, % at 7.5 µM (by protocol);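 active = mean activation of at least 10% of the iron chelator positive control signal, with at least half of replicates also reaching 10%; inconclusive = mean and replicate majority disagree about reaching 10%; inactive = mean and most replicates under 10%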
V-ATPase pH = regulators of yeast V-ATPase proton transport; S. cerevisiae, pHLuorin cytosolic pH fluorescence; actives 0.37% (n = 350,000); AID 504577; response, % at 10 µM; in the data active = response mostly above about 7.3%, no sharp cut-off; inactive = mostly below about 5.4%; also: actives read high
AI-2 QS modul = modulates the Vibrio harveyi AI-2 quorum sensing system; Vibrio harveyi JMH597 AI-2 luminescence/OD600 ratio, 9 h; hits give low values; strain lacks LuxN and CqsS sensors; 0 = neutral-control median; actives 0.4% (n = 300,000); AID 2094; activity change, % at 7.5 µM; in the data active = activity change below about -75%, passing the limit was not always enough; inconclusive = no clear call, values can overlap the other calls;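 also: luminescence divided by OD600 gain over 9 h not by final OD600 alone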
Yeast superoxide = yeast age-related superoxide inhibition as caloric restriction mimetic; S. cerevisiae aged cells, superoxide DHE fluorescence; hits give low values; superoxide response (% of plate mean), % at 10 µM; actives 0.18% (n = 330,000);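 active = superoxide response under a set limit, about three screen SD below normal, cut at about 65% in these data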;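 also: yeast aged for seven days with compound at 30 °C before DHE staining; 100% = average MFI of all compound-treated wells on the plate with controls excluded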
Numbers without * were called inactive; i = inactive; ? = inconclusive; . = no result shown; ! = not active in a repeat. A selection: hits, their analogues and other compounds. The true share with any hit is near 3%.

SMILES | T cruzi repl | NRP1-CendR mod | HIF act | V-ATPase pH | AI-2 QS modul | Yeast superoxide
CCCCCCCC1CC(=O)C=C(C)C1C(=O)OCC (stereo unspecified) | 2 | -7 | 81* | 3 | 9 | 99
Cc1ccc(-c2nnc(N3CCCCCC3)c3ccccc23)cc1 | 64* | 0 | 1 | 2 | 14 | 75
CCOC(=O)c1ccc(NC(=O)C2CC(O)CN2S(=O)(=O)c2ccc(C)cc2)cc1 (stereo unspecified) | . | -2 | . | 0 | . | 94
CN(NC(=O)Nc1ccc(Cl)cc1)c1ncc(C(F)(F)F)cc1Cl | 17 | 6 | 1 | -5 | 8 | 98
CC(C)(C)OC1NS(=O)(=O)OCC1NCOC(Cl)(Cl)Cl (stereo unspecified) | -12 | 26* | 1 | -2 | 12 | 110
O=C(Nc1ccccc1C(=O)NCc1ccco1)NC1CCCCC1 | 2 | 20* | 0 | 1 | 10 | 98
Cc1ccc(Nc2nc(NCc3ccco3)c3ccccc3n2)cc1 | 66* | -4 | 0 | 9 | 19 | 96
COC(=O)C(NC(=O)CCC(=O)NC(C(=O)OC)c1ccccc1)c1ccccc1 (stereo unspecified) | -15 | -1 | 0 | 0 | -3 | 95
CCCCCCCCCCCCCCCC[n+]1cccc2ccccc21 | . | 42* | . | 11 | . | 137
CSCCC(NC(=O)C1CCCCC1)c1nc2ccccc2[nH]1 (stereo unspecified) | -6 | -10 | 0 | -2 | 18 | 101
COc1ccc(OC)c(CNc2ccc3c(c2)CCC3)c1 | 70* | -11 | 2 | 5 | 19 | 94
CCN1CCN(c2ccc(S(=O)(=O)N3CCOCC3)cc2NC(=O)CCC(C)C)CC1 | 56* | 6 | 0 | -2 | 19 | 126
CCCCOc1ccc(-c2nc(SCC(N)=O)n[nH]2)cc1 | 1 | -10 | 1 | 0 | -22 | 94
CCCC1(CCC)NC(=O)NC1=O | 5 | -4 | 1 | -1 | 14 | 100
O=C(N/N=C\c1cc(Br)ccc1O)c1ccc(S(=O)(=O)N2CCCCC2)cc1 | 59* | 7 | 37* | 3 | 1 | 103
COc1ccc(CC(=O)Nc2cc(=O)n(C)c(=O)n2C)cc1OC | -14 | 13 | 0 | 3 | 7 | 104
C#CC[N+]1(CC#Cc2cccc(C)c2)CCCCC1 | 6 | -3 | 2 | 2 | -7 | 102
CC[C@@]12C(=O)N(c3cccc(F)c3)C(=O)N1[C@H](c1ccc(F)cc1)[C@@H]1C(=O)N(C3CCCCC3)C(=O)[C@@H]12 | -9 | 19 | -2 | -13 | 24 | 106
CCOc1ccc(S(=O)(=O)Nc2ccc(C(=O)N/N=C(\C)c3ccc(-n4ccnc4)cc3)cc2)cc1 | 11 | 3 | 1 | 2 | 34 | 97
c1cncc(-c2nc(NCCCN3CCOCC3)c3c4c(sc3n2)CCC4)c1 | 73* | -11 | 1 | -5 | 12 | 95
COc1cc(C=O)ccc1OCCOCCOc1ccccc1Cl | -7 | -6 | -1 | -4 | 14 | 101
Brc1ccc2c(c1)OCCOCCOc1cc(Br)ccc1OCCOCCOCCO2 | 65* | -7 | . | -1 | -2 | 100
CC(Cl)C(=O)N1c2ccccc2CCc2ccccc21 (stereo unspecified) | -6 | 6 | 2 | 1 | 6 | 172
Cc1cccc(-n2c(SCC(N)=O)nnc2-c2ccccn2)c1C | -8 | -1 | 2 | -6 | 30 | 93
CS(=O)(=O)Nc1ccc(C(=O)Nc2ccccc2Cl)cc1 | -17 | 7 | 0 | 0 | 7 | 99
SMILES | T cruzi repl | NRP1-CendR mod | HIF act | V-ATPase pH | AI-2 QS modul | Yeast superoxide
CCCNC(=S)Nc1ccc(Nc2ccccc2)cc1 | -13 | 10 | 3 | 0 | -3 | 97
CC1=CC(=C(C#N)c2nc3ccccc3s2)C=C(C)N1Cc1ccco1 | 64* | -45 | 0 | 1 | 1 | 93
CCCOc1ccc(C(=O)NNC(=S)NC(=O)c2ccccc2)cc1 | 19 | -7 | 1 | -1 | -213* | 161
Oc1ccc(Br)cc1/C=N/Nc1nc(N2CCCCC2)nc(N2CCOCC2)n1 | 74* | . | 0 | . | 6 | 109
Cn1cc(CN2CCCC(CO)(Cc3cccc(Cl)c3)C2)cn1 (stereo unspecified) | 22 | -10 | 0 | -4 | 18 | 101
COC(=O)c1c(-c2cccc3ccccc23)csc1NC(=O)Cc1ccc(OC)c(OC)c1 | 57* | -5 | 0 | 0 | 6 | 122
COc1cc(OC)c2ccc(=O)oc2c1C(CCN1CCCCC1)c1ccc(N(C)C)cc1 (stereo unspecified) | 3 | 18* | 0 | -3 | 33 | 105
Cc1ccc(C(=O)OCC(=O)Nc2cc(S(C)(=O)=O)ccc2Cl)cc1S(=O)(=O)N1CCCCC1 | 5 | -4 | 1 | 1 | 13 | 105
Cc1n[nH]c(=O)n1-c1ccc(C(C)(C)C)cc1 | -36 | 21* | 0 | 0 | 24 | 97
O=C(Nc1cccc(C(F)(F)F)c1)Oc1ccc(Cl)c2cccnc12 | 69* | 11 | -10 | 3 | 115 | 92
CC(=O)c1ccc(N2C(=NC(=O)COc3ccccc3)SC3CS(=O)(=O)CC32)cc1 (stereo unspecified) | -6 | 4 | 473* | 5 | 3 | i
COc1cnc(-c2ccccn2)nc1Sc1ccccc1 | 65* | 4 | 2 | -1 | 41 | 97
Cc1cccc(-c2noc(CNC(=O)COc3ccccc3C)n2)c1 | -3 | -4 | 0 | -2 | 19 | 107
O=C(NCC1CCCO1)c1cc(-c2ccccc2F)no1 (stereo unspecified) | -18 | -2 | 13* | 2 | 13 | 108
N#Cc1ccc(/C=C/C(=O)c2ccccc2)cc1 | 1 | 7 | 4 | -4 | 19 | 98
CCCCc1n[nH]c(=S)n1Cc1ccc(C)cc1 | -2 | 27* | 0 | 2 | 12 | 102
C/C(=N\Nc1cccc(Cl)c1)c1ccncc1 | 59* | 1 | 1 | -3 | -4 | 97
O=C(NNC(=O)C1CCN(c2ncccn2)CC1)c1ccc(F)cc1 | 4 | 42* | 0 | -2 | 18 | 108
CCCCCC(=O)N1C[C@@H](n2cc(-c3ccc(F)cc3)nn2)[C@H](O)C[C@@H]1c1ccccc1 | . | -7 | . | -2 | . | .
COc1ccc(-c2c([C@H]3[C@@H]4C=CCC[C@@]4(C)C(=O)N3Cc3ccccc3)ccc3ccccc23)cc1OC | 30 | -5 | 0 | -1 | 12 | 95
Cc1ccc(-c2cc(C(=O)N3N=C(C(F)F)CC3(O)C(F)F)c3ccccc3n2)cc1C (stereo unspecified) | 64* | -2 | 2 | 3 | 17 | 100
COc1cc2c(cc1OC)[C@@H](NC(=O)C(C)C)[C@H](O)C2 | . | -1 | . | 5 | . | 117
COc1cccc(CNC(=O)CCC2CCCN(C(=O)c3cccc(Cl)c3)C2)c1 (stereo unspecified) | 6 | -4 | 0 | 1 | 27 | 95
